Legend:
[1] = Anticancer activity against Syrian golden hamster BHK21 cells at 1 uM after 48 hrs by SRB assay; format: functional; conditions: Mesocricetus auratus, BHK-21, 48 h; read-out: GI
Outline: (§1)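 RPMI-1640 culture with 10% heat-inactivated FBS, 2 mM glutamine, 1 mM pyruvate and penicillin/streptomycin at 37 °C, 5% CO2. Cells per 96-well well: H157 10⁴, BHK-21 5×10⁴. After 24 h, monolayers were exposed to 100, 10, 1 or 0.1 µM compound for 48 h, with vincristine as standard. Cells were fixed in cold 50% TCA (4 °C, 1 h) and stained with 0.4% SRB in 1% acetic acid (30 min). Dye was dissolved in 10 mM Tris and read at A490 minus A630. Read-out was percent inhibition.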

[2] = system: Leishmania major; assay: Antileishmanial activity against promastigote form of Leishmania major at 10 uM after 72 hrs by MTT assay; format: functional
Outline: (§2)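 Log-phase promastigotes grown at 25 °C in phenol-red-free D-MEM/F-12 with 10% heat-inactivated FBS, washed in PBS, seeded at 2.5×10⁶/mL (100 µL/well). Compounds in triplicate wells, 72 h at 25 °C; amphotericin B standard. MTT (5 mg/mL stock) 3 h, stopped with 50% isopropanol/10% SDS, OD570 minus 690. Percent inhibition vs control; mean ± SEM of three independent experiments.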

[3] = system: NCI-H157; assay: Anticancer activity against human NCI-H157 cells at 100 uM after 48 hrs by SRB assay; format: functional; conditions: NCI-H157, 48 h, read-out: GI; outline: as §1
[4] = system: NCI-H157; assay: Anticancer activity against human NCI-H157 cells at 0.1 uM after 48 hrs by SRB assay; format: functional; conditions: NCI-H157, 48 h, read-out: GI; outline: as §1
[5] = target: Acetylcholinesterase (Electrophorus electricus, UniProt O42275); assay: (§3) Inhibition of electric eel acetylcholinesterase using acetylthiocholine iodide as substrate preincubated for 10 mins before substrate addition after 15 mins by Ellman's method
Sequence of Acetylcholinesterase (O42275 whole entry): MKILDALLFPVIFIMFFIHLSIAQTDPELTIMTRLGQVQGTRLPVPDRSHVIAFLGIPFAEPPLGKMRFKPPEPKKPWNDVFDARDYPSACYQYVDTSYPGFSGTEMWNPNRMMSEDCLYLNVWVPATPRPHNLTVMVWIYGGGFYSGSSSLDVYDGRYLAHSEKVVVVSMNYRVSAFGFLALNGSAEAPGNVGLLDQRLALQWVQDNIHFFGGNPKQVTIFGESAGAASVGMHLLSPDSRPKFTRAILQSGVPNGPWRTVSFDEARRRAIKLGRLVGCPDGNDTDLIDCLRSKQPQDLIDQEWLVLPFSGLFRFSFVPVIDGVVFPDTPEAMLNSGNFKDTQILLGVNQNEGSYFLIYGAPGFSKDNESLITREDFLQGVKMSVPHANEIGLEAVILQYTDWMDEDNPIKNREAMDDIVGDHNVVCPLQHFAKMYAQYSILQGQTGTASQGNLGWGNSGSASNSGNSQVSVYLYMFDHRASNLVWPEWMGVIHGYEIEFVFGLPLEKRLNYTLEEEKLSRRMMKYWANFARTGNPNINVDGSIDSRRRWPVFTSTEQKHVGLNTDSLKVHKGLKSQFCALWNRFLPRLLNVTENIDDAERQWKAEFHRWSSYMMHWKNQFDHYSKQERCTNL

[6] = target: Intestinal-type alkaline phosphatase (Bos taurus) (UniProt P19111); assay: (§4) Inhibition of calf intestinal alkaline phosphatase using p-nitrophenyl phosphate as substrate preincubated for 10 mins before substrate addition after 30 mins; set-up: concentration or dose not given beside the values
Sequence of Intestinal-type alkaline phosphatase (Bos taurus) (P19111 20-506 limits assumed): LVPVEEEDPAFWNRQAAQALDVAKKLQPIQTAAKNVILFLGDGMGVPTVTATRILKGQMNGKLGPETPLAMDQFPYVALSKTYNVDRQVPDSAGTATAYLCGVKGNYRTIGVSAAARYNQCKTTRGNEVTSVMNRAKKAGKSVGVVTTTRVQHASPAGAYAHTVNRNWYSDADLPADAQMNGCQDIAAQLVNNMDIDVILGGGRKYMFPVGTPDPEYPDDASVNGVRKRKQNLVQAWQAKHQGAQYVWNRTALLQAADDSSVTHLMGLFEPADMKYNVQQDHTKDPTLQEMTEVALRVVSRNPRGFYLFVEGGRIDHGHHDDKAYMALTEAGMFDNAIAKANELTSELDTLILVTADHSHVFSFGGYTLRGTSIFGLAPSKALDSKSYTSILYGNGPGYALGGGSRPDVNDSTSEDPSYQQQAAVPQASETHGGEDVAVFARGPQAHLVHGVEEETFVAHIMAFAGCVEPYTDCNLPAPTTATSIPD

[7] = system: Leishmania major; assay: Antileishmanial activity against promastigote form of Leishmania major at 100 uM after 72 hrs by MTT assay; format: functional; outline: as §2
[8] = Anticancer activity against Syrian golden hamster BHK21 cells at 0.1 uM after 48 hrs by SRB assay; format: functional; conditions: Mesocricetus auratus, BHK-21, 48 h; read-out: GI; outline: as §1
[9] = system: Leishmania major; assay: Antileishmanial activity against promastigote form of Leishmania major at 0.1 uM after 72 hrs by MTT assay; format: functional; outline: as §2
[10] = system: NCI-H157; assay: Anticancer activity against human NCI-H157 cells at 1 uM after 48 hrs by SRB assay; format: functional; conditions: NCI-H157, 48 h, read-out: GI; outline: as §1
[11] = target: Cholinesterase (Homo sapiens, UniProt P06276); assay: Inhibition of human BChE using butyrylthiocholine iodide as substrate preincubated for 10 mins before substrate addition after 15 mins by Ellman's method; set-up: concentration or dose not given beside the values
Sequence of Cholinesterase (P06276 whole entry): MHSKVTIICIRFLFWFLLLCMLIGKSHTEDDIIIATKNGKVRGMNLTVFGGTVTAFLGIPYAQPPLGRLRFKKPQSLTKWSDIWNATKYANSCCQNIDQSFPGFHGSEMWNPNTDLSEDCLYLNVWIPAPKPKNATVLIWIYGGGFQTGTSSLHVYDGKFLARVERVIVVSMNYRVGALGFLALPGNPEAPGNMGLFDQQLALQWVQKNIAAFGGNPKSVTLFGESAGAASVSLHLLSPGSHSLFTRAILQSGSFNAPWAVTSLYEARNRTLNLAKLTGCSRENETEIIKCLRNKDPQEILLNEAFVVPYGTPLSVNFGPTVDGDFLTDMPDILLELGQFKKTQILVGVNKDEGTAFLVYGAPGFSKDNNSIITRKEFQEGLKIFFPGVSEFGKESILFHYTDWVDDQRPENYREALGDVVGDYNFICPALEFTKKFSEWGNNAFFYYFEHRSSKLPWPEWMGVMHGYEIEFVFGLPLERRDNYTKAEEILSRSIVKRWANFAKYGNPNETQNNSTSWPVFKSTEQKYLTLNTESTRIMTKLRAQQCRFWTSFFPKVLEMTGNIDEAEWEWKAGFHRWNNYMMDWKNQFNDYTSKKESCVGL
Outline: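 Ellman assay in 50 mM Tris-HCl, 0.1 M NaCl, 0.02 M MgCl2, pH 8.0, with DMSO at 1% final. hBChE (3.4 U/mg) is preincubated with compound for 10 min at 25 °C. Blanks lack enzyme or substrate. IC50 from linear regression.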

[12] = system: Leishmania major; assay: Antileishmanial activity against promastigote form of Leishmania major at 1 uM after 72 hrs by MTT assay; format: functional; outline: as §2
[13] = system: NCI-H157; assay: Anticancer activity against human NCI-H157 cells at 10 uM after 48 hrs by SRB assay; format: functional; conditions: NCI-H157, 48 h, read-out: GI; outline: as §1
[14] = Anticancer activity against Syrian golden hamster BHK21 cells at 100 uM after 48 hrs by SRB assay; format: functional; conditions: Mesocricetus auratus, BHK-21, 48 h; read-out: GI; outline: as §1
[15] = Anticancer activity against Syrian golden hamster BHK21 cells at 10 uM after 48 hrs by SRB assay; format: functional; conditions: Mesocricetus auratus, BHK-21, 48 h; read-out: GI; outline: as §1
[16] = target: Acetylcholinesterase (Electrophorus electricus) (UniProt O42275); assay: as §3
Sequence of Acetylcholinesterase (Electrophorus electricus) (O42275 24-633 limits assumed): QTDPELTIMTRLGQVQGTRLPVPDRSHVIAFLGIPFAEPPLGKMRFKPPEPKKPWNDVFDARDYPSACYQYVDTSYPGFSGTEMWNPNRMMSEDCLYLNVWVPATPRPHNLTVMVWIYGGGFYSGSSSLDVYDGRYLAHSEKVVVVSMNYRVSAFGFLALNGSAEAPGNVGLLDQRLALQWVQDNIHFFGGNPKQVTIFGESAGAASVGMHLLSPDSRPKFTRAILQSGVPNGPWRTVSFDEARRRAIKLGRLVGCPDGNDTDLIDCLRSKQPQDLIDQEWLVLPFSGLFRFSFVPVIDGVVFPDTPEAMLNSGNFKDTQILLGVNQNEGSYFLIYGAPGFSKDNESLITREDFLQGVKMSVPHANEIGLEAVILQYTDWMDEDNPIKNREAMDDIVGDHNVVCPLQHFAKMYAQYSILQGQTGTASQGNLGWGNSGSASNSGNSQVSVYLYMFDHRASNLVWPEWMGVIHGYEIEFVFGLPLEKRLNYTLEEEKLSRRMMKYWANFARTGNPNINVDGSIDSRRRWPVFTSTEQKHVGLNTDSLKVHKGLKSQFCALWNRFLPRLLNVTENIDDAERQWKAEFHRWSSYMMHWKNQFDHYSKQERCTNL

[17] = target: Intestinal-type alkaline phosphatase (Bos taurus, UniProt P19111); assay: as §4
Sequence of Intestinal-type alkaline phosphatase (P19111 whole entry): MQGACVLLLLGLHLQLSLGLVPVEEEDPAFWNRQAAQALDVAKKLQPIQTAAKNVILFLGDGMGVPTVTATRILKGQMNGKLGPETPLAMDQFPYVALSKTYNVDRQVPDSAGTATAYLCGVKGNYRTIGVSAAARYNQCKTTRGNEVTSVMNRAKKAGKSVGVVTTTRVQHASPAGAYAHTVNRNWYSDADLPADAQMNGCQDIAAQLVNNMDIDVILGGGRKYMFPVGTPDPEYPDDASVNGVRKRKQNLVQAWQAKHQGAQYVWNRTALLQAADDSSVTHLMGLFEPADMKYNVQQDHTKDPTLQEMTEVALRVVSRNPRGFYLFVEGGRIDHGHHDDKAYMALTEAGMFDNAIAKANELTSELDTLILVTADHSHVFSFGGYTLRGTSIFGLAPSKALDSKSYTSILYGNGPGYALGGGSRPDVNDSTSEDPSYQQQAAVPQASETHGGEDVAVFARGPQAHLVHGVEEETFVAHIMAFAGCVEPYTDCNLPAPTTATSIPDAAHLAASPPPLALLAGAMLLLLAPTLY

Row | SMILES | inhibition of growth at 1 µM [1] [%] | inhibition at 10 µM [2] [%] | inhibition of growth at 100 µM [3] [%] | inhibition of growth at 0.1 µM [4] [%] | IC50 [5] [µM] | inhibition [6] [%] | inhibition at 100 µM [7] [%] | inhibition of growth at 0.1 µM [8] [%] | inhibition at 0.1 µM [9] [%] | inhibition of growth at 1 µM [10] [%] | inhibition [11] [%] | inhibition at 1 µM [12] [%] | inhibition of growth at 10 µM [13] [%] | inhibition of growth at 100 µM [14] [%] | inhibition of growth at 10 µM [15] [%] | inhibition [16] [%] | IC50 [11] [µM] | IC50 [17] [µM]
1 | COc1cccc(C2=Nn3c(nnc3-c3ccncc3)SC2)c1 | 66.7 | 35.2 | 54.4 | 43.1 | 23.8 | 38.5 | 38.6 | 52.4 | 29.3 | 47.5 | 28.9 | 32.3 | 51.1 | 73.3 | 69.9 | – | – | –
2 | Cc1occc1-c1nn2c(-c3ccncc3)nnc2s1 | 57 | 30.8 | 58.4 | 47.1 | 51.2 | 29.9 | 34.9 | 54.6 | 25.1 | 51.9 | 41.2 | 27.3 | 55.1 | 64.7 | 61.6 | – | – | –
3 | Cc1ccc(C2=Nn3c(nnc3-c3ccncc3)SC2)cc1 | 62 | 39.8 | 63.8 | 50.3 | – | 35.7 | 43.9 | 53.1 | 34.5 | 53.2 | – | 37.7 | 57.3 | 72.6 | 68.7 | 46.1 | 26.1 | –
4 | c1cc(-c2nnc3sc(-c4ccoc4)nn23)ccn1 | 23.3 | 51.5 | 64.3 | 54.8 | – | – | 54.6 | 20.3 | 45.2 | 57.7 | – | 48.5 | 61.6 | 31.2 | 28.7 | 34.6 | 36.2 | 7.71
5 | c1ccc2c(C3=Nn4c(nnc4-c4ccncc4)SC3)cccc2c1 | 60.7 | 52.9 | 68.2 | 55.2 | 13.7 | – | 55.6 | 53.3 | 47.3 | 59.9 | – | 49 | 63.7 | 69.2 | 64.7 | – | 52.8 | 4.45
6 | c1coc(-c2nn3c(-c4ccncc4)nnc3s2)c1 | 44.9 | 77.2 | 67.9 | 56 | 12.4 | – | 81.2 | 41 | 71.5 | 60.9 | – | 75.8 | 63.8 | 50.9 | 48.2 | – | 61.6 | 3.24
7 | c1ccc(-c2ccc(C3=Nn4c(nnc4-c4ccncc4)SC3)cc2)cc1 | 37.5 | 58.9 | 56.9 | 44.5 | 16.1 | – | 61.2 | 32.7 | 52.3 | 47.8 | – | 55.9 | 62.3 | 45.8 | 41.8 | – | 42.6 | 3.84
